In the RNAGym collection of RNA variant scans (doi:10.1126/science.aae0568) one finds yeast fitness data, which are given here for 37 variants.

This sample holds only a part of the variants without activity.

B1: tRNA (parent)
chain: GUUCCGUUGGCGUAAUGGUAACGCGUCUCCCUCCUAAGGAGAAGACUGCGGGUUCGAGUCCCGUACGGAACG

In this series the parent is B1. The experiment in a line: yeast fitness relative to wild type (ratio to wild type); higher = fitter; tRNA-Arg(CCU), competitive growth, 37 C, YPD. The essentials: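 Variants of the tRNA-Arg(CCU) gene were chemically synthesised with a 3% per-site mutation rate across 69 sites and placed at the native genomic locus in Saccharomyces cerevisiae. Six parallel replicates of the pooled strains were competed in YPD at 37°C for 24 hours, and gene amplicons from the start and end populations were read by 100-nucleotide paired-end sequencing. Darwinian fitness relative to wild type was derived from changes in genotype frequencies. Genotypes required ≥ 100 starting reads, and estimates < 0.5 were set to 0.5.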
As for GUUCCGUUGGCGUAAUGGUAACGCGUGUCCCUCCUAAGGAGCAGACUGCGGGUUCGAGUCCCGUACGGAUCG [C27G A42C A70U], the yeast fitness was no more than 0.5.

As to GUUCCGUUGGCGUAAUGGUAACGCGUAUCCCGCCUAAGGAGAAGACUGCGGGUUCGAGUCCUGUACGGACCG [C27A U32G C62U A70C], the yeast fitness was 0.547.

With GUUCCGUUGGCGUAAUGGUAACGCGUAUCCCUCCUAAGGAGAAGACUGCGGGUUCCAGUCCAGUCCGGAACG [C27A G56C C62A A65C], the yeast fitness was 0.611.

Turning to GUUCCGUUGGCGUAAUGGUAACGCGUAUCCCUCCUAAGGAGAAGACUGCGGAUUCGAGUCCCGUACGGAACG [C27A G52A], the yeast fitness was 0.619.

With GUUCCGUUGGCGUAAUGGUAACGCGUGUCCCUCCUAGAGAGAAGACUGCGGGUUCGAGUCCCGUACGGAACG [C27G A37G G38A], the yeast fitness was no more than 0.5.

Turning to GUUCCGUUGGCGUAAUGGUAACGCGUGUCCCUCCUACGGGGAAGAUUGCGGGUUCGAGUCCCGUACGGAACG [C27G A37C A40G C46U], the yeast fitness was found to be 0.578.

In the case of GUUCCGUUGGCGUAAUGGUAACGCGUGUCCCUCCUUAGGAGAAGACUGCGGGUUCGAGUCCCGUACGGCACG [C27G A36U A69C], the yeast fitness was no more than 0.5.

In the case of GUUCCGUUGGCGUAAUGGUAACGCGUGUCCCUCCUAAGGAGCAGACUGCGGGUUCGAGUCCCGUCCGGAACG [C27G A42C A65C], the yeast fitness was no more than 0.5.

Take GUUCCGUUGGCGUAAUGGUAACGCGUAUCCCUCCUAAGGAGAAGACUGCGGGUUCGAGUCCCCUACGCAACG [C27A G63C G68C]: the yeast fitness amounted to 0.524.

Consider GUUCCGUUGGCGUAAUGGUAACGCGUAACCCUCCUAAGGAGAAGACUGCGGGUUCGAGUCCCGUACGGAUCG [C27A U28A A70U], for which the yeast fitness was no more than 0.5.

In the case of GUUCCGUUGGCGUAAUGGUAACGCGUAUCCCUCCUAAGGAGAAGACUGCGGUUUAGAGUCCCGUACGGAACG [C27A G52U C55A], the yeast fitness is no more than 0.5.

Consider GUUCCGUUGGCGUAAUGGUAACGCGUGUCCCUCCUAAGGUGAAGACUGCGGGUUCGUGUCCCGUAAGGAACG [C27G A40U A57U C66A], for which the yeast fitness is no more than 0.5.

GUUCCGUUGGCGUAAUGGUAACGCGUGUCCCUCCUACGAAGAAGCCUGCGGGUUCGAGUCCCGUACGGAACG [C27G A37C G39A A45C]: the yeast fitness came out at 0.646.

On to GUUCCGUUGGCGUAAUGGUAACGCGUGUCCCUCCUAAGGAGCAGACUGCGGGUUCGAGUCCGGUACGGAACG [C27G A42C C62G], for which the yeast fitness was found to be 0.561.

As to GUUCCGUUGGCGUAAUGGUAACGCGUAUCCCUCCUAAGGAGAAGACUGCGGGUUCGAGUCCCAUACGGAACG [C27A G63A], the yeast fitness was 0.88.

For the variant GUUCCGUUGGCGUAAUGGUAACGCGUGUCCCUCCUAGGGAGAAGACUGCGGUUUCGAGUCUCGUACAGAACG [C27G A37G G52U C61U G67A], the yeast fitness was no more than 0.5.

On to GUUCCGUUGGCGUAAUGGUAACGCGUGUCCCUCCUAAGGAGCAGACUGCGGGUUCGAGUCCCGUACGGAACG [C27G A42C], for which the yeast fitness is 0.586.

Turning to GUUCCGUUGGCGUAAUGGUAACGCGUGUCCCUCCUAAGGAGGAGACUGCGGGUUCGAGUCCCGUACGGAACG [C27G A42G], the yeast fitness was 0.607.

On to GUUCCGUUGGCGUAAUGGUAACGCGUAUCCCUCCUAAGGAGAAGACUGCGGGUUCGAGUCCCGCACGGAACG [C27A U64C], for which the yeast fitness amounted to 0.943.

As to GUUCCGUUGGCGUAAUGGUAACGCGUAUCCCUCCUAAGGAGAAGACUGCGGGUUCGAGUCCCGUACGAAACG [C27A G68A], the yeast fitness was 0.787.

Take GUUCCGUUGGCGUAAUGGUAACGCGUAUCCCUCCUAAGGAGAAGACUGCGGGUUCGAGUCCCGUACGUAACG [C27A G68U]: the yeast fitness was determined as 0.805.

With GUUCCGUUGGCGUAAUGGUAACGCGUGUCCCUCCUUAGGAGAAGAUUGCGGGUUCGAGUCCCGUACAGAACG [C27G A36U C46U G67A], the yeast fitness was determined as 0.54.

GUUCCGUUGGCGUAAUGGUAACGCGUAGCCCUCCUAAGGAGAAGACUGCGGGUUCGAGUCCCGCACGGAACG [C27A U28G U64C]: the yeast fitness is no more than 0.5.

Regarding GUUCCGUUGGCGUAAUGGUAACGCGUGUCCCUCCUGAGGAGAAGACUGCGGGUUCGAGUCCCGUACGGAUCG [C27G A36G A70U], the yeast fitness is no more than 0.5.

As for GUUCCGUUGGCGUAAUGGUAACGCGUAUCCCUCCUAAGGAGAAGACUGCGGGGUCGAGUCCCGUACGGAACG [C27A U53G], the yeast fitness worked out at 0.651.

With GUUCCGUUGGCGUAAUGGUAACGCGUAUCCCUCCCAAGGAGUAGACUGCGGGUUAGAGUCCCGUACGGAACG [C27A U35C A42U C55A], the yeast fitness is no more than 0.5.

With GUUCCGUUGGCGUAAUGGUAACGCGUGUCCCUCCUACGGAGAAGACUGCGGGUUCGAGUCCCGUACGGAACG [C27G A37C], the yeast fitness came to 0.911.

Take GUUCCGUUGGCGUAAUGGUAACGCGUAUCCCUCCUAAGGAGAAGACCGCGGGUUCGAGUCCCGUACGGAACG [C27A U47C]: the yeast fitness came out at 0.975.

Take GUUCCGUUGGCGUAAUGGUAACGCGUAUCCCUCCUAAGGAGAAGACUGCGCGUUCGAGUCCCGUACGGAACG [C27A G51C]: the yeast fitness worked out at 0.704.

On to GUUCCGUUGGCGUAAUGGUAACGCGUGUCCCUCCUAGGGAGAAGACUGCGGGAUCGAGUCCCGUACGGAACG [C27G A37G U53A], for which the yeast fitness came out at 0.632.

For the variant GUUCCGUUGGCGUAAUGGUAACGCGUAUCCCUCCUAAGGAGAAGACUGCGAGUUCGAGUCCCGUACGGAGCG [C27A G51A A70G], the yeast fitness was no more than 0.5.

For the variant GUUCCGUUGGCGUAAUGGUAACGCGUAUCCCUCCUAAGGAGAAGACAGCGGGUUCCAGUCCCGUACGGAACG [C27A U47A G56C], the yeast fitness stood at 0.694.

As for GUUCCGUUGGCGUAAUGGUAACGCGUGUCCCUCCUGAGGAGAAGACUGCGGGUUCGAGUCCCGUAGGGAACG [C27G A36G C66G], the yeast fitness was determined as 0.548.

With GUUCCGUUGGCGUAAUGGUAACGCGUGUCCCUCCUAGGAAGAAGACUGCGGGUUCGAGUCGCGUACGGAACG [C27G A37G G39A C61G], the yeast fitness was 0.821.

For the variant GUUCCGUUGGCGUAAUGGUAACGCGUGUCCCUCCUUAGCAGAAGACUGCGGGUUCGAGUCCCGUACGGCACG [C27G A36U G39C A69C], the yeast fitness turned out to be 0.548.

For the variant GUUCCGUUGGCGUAAUGGUAACGCGUGUCCCUCCUAUGGAGAGGACUGCGGGUUCGAGUCCCGUACGGAACG [C27G A37U A43G], the yeast fitness was no more than 0.5.

On to GUUCCGUUGGCGUAAUGGUAACGCGUGUCCCUCCUGAGGAGAAGACUGCGGGUUCGAGUCCCGUACGGUACG [C27G A36G A69U], for which the yeast fitness came out at 0.641.
